Test results taken from ChEMBL document CHEMBL1828552, “Synthesis and studies of novel 2-(4-cyano-3-trifluoromethylphenyl amino)-4-(quinoline-4-yloxy)-6-(piperazinyl/piperidinyl)-s-triazines as potential antimicrobial, antimycobacterial and anticancer agents” (2011).
Values after ≈ are worked out from the molar mass of the structure shown.

Key:
DU-145 = assay: Cytotoxicity against […] human DU145 cells after 48 hrs by SRB assay; assay type: functional; conditions: DU-145, 48 h
Method in brief: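 SRB assay in DU-145 cells grown in RPMI 1640 with 10% FBS and 2 mM L-glutamine. Cells were plated and held 24 h before addition of four 10-fold concentrations. After 48 h, cells were TCA-fixed, stained with 0.4% SRB and read at 540 nm. GI50, TGI and LC50 were derived against time-zero and control wells; each value is the mean of three experiments.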

Klebsiella pneumoniae [1] = assay: Antibacterial activity against 10^5 CFU/mL Klebsiella pneumoniae MTCC 109 after 24 hrs by disc diffusion technique; assay type: functional
Method in brief: (§1)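 Disc diffusion on Mueller–Hinton agar poured 5 mm deep. The surface was swabbed with a 10⁵ CFU/mL […] suspension. Filter-paper discs 6.25 mm in diameter were soaked in compound in DMSO and placed on the agar. Plates were incubated 24 h at 37 ± 1 °C, and the inhibition zone was measured in mm. A DMSO disc served as blank.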

Staphylococcus aureus [2] = assay: Antibacterial activity against 10^5 CFU/mL Staphylococcus aureus MTCC 96 after 24 hrs by disc diffusion technique; assay type: functional; method in brief: as §1
Klebsiella pneumoniae [3] = assay: Antibacterial activity against 10^5 CFU/mL Klebsiella pneumoniae MTCC 109 after 24 hrs by agar streak dilution method; assay type: functional; conditions: MTCC 109, 24 h
Method in brief: (§2)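 Agar streak dilution. Stock 100 µg/mL in DMSO; graded amounts were mixed into molten nutrient agar and poured at 4–5 mm depth. Plates carried serial dilutions over […]. About 10⁵ CFU/mL of each bacterium was applied, and plates were incubated at 37 ± 1 °C for 24 h. MIC was read from the dilution series.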

Proteus vulgaris [4] = assay: Antibacterial activity against 10^5 CFU/mL Proteus vulgaris MTCC 1771 after 24 hrs by disc diffusion technique; assay type: functional; method in brief: as §1
Bacillus cereus [5] = assay: Antibacterial activity against 10^5 CFU/mL Bacillus cereus MTCC 619 after 24 hrs by agar streak dilution method; assay type: functional; conditions: MTCC 619, 24 h; method in brief: as §2
Aspergillus clavatus [6] = assay: Antifungal activity against 10^5 CFU/mL Aspergillus clavatus MTCC 1323 after 48 hrs by agar streak dilution method; assay type: functional; conditions: MTCC 1323, 48 h
Method in brief: (§3)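 Agar streak dilution for fungi. Stock 100 µg/mL in DMSO; graded amounts were mixed into molten Sabouraud dextrose agar and poured at 4–5 mm depth. Serial dilutions ran over […]. About 10⁵ CFU/mL inoculum was applied, with incubation at 37 ± 1 °C for 48 h. MIC was read from the dilution series.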

Aspergillus niger [7] = assay: Antifungal activity against 10^5 CFU/mL Aspergillus niger MTCC 282 after 48 hrs by disc diffusion technique; assay type: functional
Staphylococcus aureus [8] = assay: Antibacterial activity against 10^5 CFU/mL Staphylococcus aureus MTCC 96 after 24 hrs by agar streak dilution method; assay type: functional; conditions: MTCC 96, 24 h; method in brief: as §2
Proteus vulgaris [9] = assay: Antibacterial activity against 10^5 CFU/mL Proteus vulgaris MTCC 1771 after 24 hrs by agar streak dilution method; assay type: functional; conditions: MTCC 1771, 24 h; method in brief: as §2
Escherichia coli [10] = assay: Antibacterial activity against 10^5 CFU/mL Escherichia coli MTCC 739 after 24 hrs by agar streak dilution method; assay type: functional; conditions: MTCC 739, 24 h; method in brief: as §2
Bacillus cereus [11] = assay: Antibacterial activity against 10^5 CFU/mL Bacillus cereus MTCC 619 after 24 hrs by disc diffusion technique; assay type: functional; method in brief: as §1
Candida albicans [12] = assay: Antifungal activity against 10^5 CFU/mL Candida albicans MTCC 183 after 48 hrs by agar streak dilution method; assay type: functional; conditions: MTCC 183, 48 h; method in brief: as §3
Pseudomonas aeruginosa [13] = assay: Antibacterial activity against 10^5 CFU/mL Pseudomonas aeruginosa MTCC 741 after 24 hrs by disc diffusion technique; assay type: functional; method in brief: as §1
Aspergillus fumigatus [14] = assay: Antifungal activity against 10^5 CFU/mL Aspergillus fumigatus MTCC 343 after 48 hrs by disc diffusion technique; assay type: functional
Salmonella typhi [15] = assay: Antibacterial activity against 10^5 CFU/mL Salmonella typhi MTCC 733 after 24 hrs by agar streak dilution method; assay type: functional, Salmonella enterica subsp. enterica serovar Typhi; conditions: Salmonella enterica, MTCC 733, 24 h
Shigella flexneri [16] = assay: Antibacterial activity against 10^5 CFU/mL Shigella flexneri MTCC 1457 after 24 hrs by agar streak dilution method; assay type: functional; conditions: MTCC 1457, 24 h; method in brief: as §2
Aspergillus niger [17] = assay: Antifungal activity against 10^5 CFU/mL Aspergillus niger MTCC 282 after 48 hrs by agar streak dilution method; assay type: functional; conditions: MTCC 282, 48 h; method in brief: as §3
Shigella flexneri [18] = assay: Antibacterial activity against 10^5 CFU/mL Shigella flexneri MTCC 1457 after 24 hrs by disc diffusion technique; assay type: functional; method in brief: as §1
Aspergillus fumigatus [19] = assay: Antifungal activity against 10^5 CFU/mL Aspergillus fumigatus MTCC 343 after 48 hrs by agar streak dilution method; assay type: functional; conditions: MTCC 343, 48 h; method in brief: as §3
Aspergillus clavatus [20] = assay: Antifungal activity against 10^5 CFU/mL Aspergillus clavatus MTCC 1323 after 48 hrs by disc diffusion technique; assay type: functional
Salmonella typhi [21] = assay: Antibacterial activity against 10^5 CFU/mL Salmonella typhi MTCC 733 after 24 hrs by disc diffusion technique; assay type: functional, Salmonella enterica subsp. enterica serovar Typhi
Method in brief: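 Disc diffusion. Mueller-Hinton agar autoclaved 120 °C 30 min, poured 5 mm deep. Surface swabbed with 10⁵ CFU/mL suspension […]. 6.25 mm filter-paper discs soaked in compound in DMSO; DMSO-only disc as blank. Incubated 37 ± 1 °C, 24 h for bacteria or 48 h for fungi. Ciprofloxacin and ketoconazole discs as reference drugs. Inhibition zone measured in mm.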

Pseudomonas aeruginosa [22] = assay: Antibacterial activity against 10^5 CFU/mL Pseudomonas aeruginosa MTCC 741 after 24 hrs by agar streak dilution method; assay type: functional; conditions: MTCC 741, 24 h; method in brief: as §2
Escherichia coli [23] = assay: Antibacterial activity against 10^5 CFU/mL Escherichia coli MTCC 739 after 24 hrs by disc diffusion technique; assay type: functional; method in brief: as §1
Candida albicans [24] = assay: Antifungal activity against 10^5 CFU/mL Candida albicans MTCC 183 after 48 hrs by disc diffusion technique; assay type: functional

SMILES | GI50 (DU-145) | LC50 (concentration giving 50% net cell kill relative to time zero) (DU-145) | TGI (DU-145) | inhibition zone (IZ) (Klebsiella pneumoniae [1]) | inhibition zone (IZ) (Staphylococcus aureus [2]) | MIC (Klebsiella pneumoniae [3]) | inhibition zone (IZ) (Proteus vulgaris [4]) | MIC (Bacillus cereus [5]) | MIC (Aspergillus clavatus [6]) | inhibition zone (IZ) (Aspergillus niger [7]) | MIC (Staphylococcus aureus [8]) | MIC (Proteus vulgaris [9]) | MIC (Escherichia coli [10]) | inhibition zone (IZ) (Bacillus cereus [11]) | MIC (Candida albicans [12]) | inhibition zone (IZ) (Pseudomonas aeruginosa [13]) | inhibition zone (IZ) (Aspergillus fumigatus [14]) | MIC (Salmonella typhi [15]) | MIC (Shigella flexneri [16]) | MIC (Aspergillus niger [17]) | further results
N#Cc1ccc(Nc2nc(Oc3ccnc4ccccc34)nc(N3CCN(c4ccc(F)cc4)CC3)n2)cc1C(F)(F)F | > 100 µM | > 100 µM | > 100 µM | 23 mm | 25 mm | 25 µg/mL (≈ 42.6 µM) | 24 mm | 6.25 µg/mL (≈ 10.7 µM) | 50 µg/mL (≈ 85.2 µM) | 26 mm | 25 µg/mL (≈ 42.6 µM) | 25 µg/mL (≈ 42.6 µM) | 50 µg/mL (≈ 85.2 µM) | 26 mm | 50 µg/mL (≈ 85.2 µM) | 23 mm | 24 mm | 25 µg/mL (≈ 42.6 µM) | 50 µg/mL (≈ 85.2 µM) | 12.5 µg/mL (≈ 21.3 µM) | inhibition zone (IZ) (Shigella flexneri [18]): 21 mm; MIC (Aspergillus fumigatus [19]): 50 µg/mL (≈ 85.2 µM); inhibition zone (IZ) (Aspergillus clavatus [20]): 25 mm; inhibition zone (IZ) (Salmonella typhi [21]): 24 mm; MIC (Pseudomonas aeruginosa [22]): 25 µg/mL (≈ 42.6 µM); inhibition zone (IZ) (Escherichia coli [23]): 22 mm; inhibition zone (IZ) (Candida albicans [24]): 24 mm
CCN1CCN(c2nc(Nc3ccc(C#N)c(C(F)(F)F)c3)nc(Oc3ccnc4ccccc34)n2)CC1 | 86.6 µM | > 100 µM | > 100 µM | <10 mm | 13 mm | 100 µg/mL (≈ 192 µM) | <10 mm | 100 µg/mL (≈ 192 µM) | 100 µg/mL (≈ 192 µM) | <10 mm | 100 µg/mL (≈ 192 µM) | 100 µg/mL (≈ 192 µM) | 100 µg/mL (≈ 192 µM) | 14 mm | 100 µg/mL (≈ 192 µM) | 16 mm | <10 mm | 100 µg/mL (≈ 192 µM) | 100 µg/mL (≈ 192 µM) | 100 µg/mL (≈ 192 µM) | inhibition zone (IZ) (Shigella flexneri [18]): 13 mm; MIC (Aspergillus fumigatus [19]): 100 µg/mL (≈ 192 µM); inhibition zone (IZ) (Aspergillus clavatus [20]): <10 mm; inhibition zone (IZ) (Salmonella typhi [21]): 15 mm; MIC (Pseudomonas aeruginosa [22]): 100 µg/mL (≈ 192 µM); inhibition zone (IZ) (Escherichia coli [23]): 13 mm; inhibition zone (IZ) (Candida albicans [24]): 12 mm
N#Cc1ccc(Nc2nc(Oc3ccnc4ccccc34)nc(N3CCN(c4ncccn4)CC3)n2)cc1C(F)(F)F | 85.2 µM | > 100 µM | > 100 µM | 17 mm | 21 mm | 100 µg/mL (≈ 175 µM) | 18 mm | 50 µg/mL (≈ 87.6 µM) | 100 µg/mL (≈ 175 µM) | 11 mm | 100 µg/mL (≈ 175 µM) | 100 µg/mL (≈ 175 µM) | 100 µg/mL (≈ 175 µM) | 21 mm | 100 µg/mL (≈ 175 µM) | 16 mm | 13 mm | 100 µg/mL (≈ 175 µM) | 100 µg/mL (≈ 175 µM) | 100 µg/mL (≈ 175 µM) | inhibition zone (IZ) (Shigella flexneri [18]): 17 mm; MIC (Aspergillus fumigatus [19]): 100 µg/mL (≈ 175 µM); inhibition zone (IZ) (Aspergillus clavatus [20]): 11 mm; inhibition zone (IZ) (Salmonella typhi [21]): 16 mm; MIC (Pseudomonas aeruginosa [22]): 100 µg/mL (≈ 175 µM); inhibition zone (IZ) (Escherichia coli [23]): 18 mm; inhibition zone (IZ) (Candida albicans [24]): 13 mm
